Results on nine compounds are retold here after ChEMBL document CHEMBL1641490, “Dicationic phenyl-2,2'-bichalcophenes and analogues as antiprotozoal agents” (Bioorg Med Chem, 2011).

Data set [1] relates to Trypanosoma brucei rhodesiense. Description: Antitrypanosomal activity against Trypanosoma brucei rhodesiense STIB900 after 70 hrs by alamar blue assay. The data set is classed as functional, organism-based. The conditions noted are these: STIB900, 70 h. Summed up:
(§1)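 Parasites were Trypanosoma brucei rhodesiense STIB900 and Plasmodium falciparum K1. Values are averages of duplicate determinations.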
(In general: The colour change of resazurin is a common sign of viable cells or microbes.)

The next data set deals with L6. Description: Cytotoxicity against rat L6 cells by alamar blue assay. In kind it is cell-based.
A short description of data set [2]: Selectivity index, ratio of IC50 for rat L6 cells to IC50 for Trypanosoma brucei rhodesiense STIB900. The data set is classed as toxicity, cell-based. The conditions noted are these: L6 cells versus Trypanosoma brucei rhodesiense STIB900, read-out: Ratio IC50. In short, it runs like this:
(§2)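 Ratio of IC50 in cultured L6 rat myoblasts (Alamar Blue read-out) to IC50 against P. falciparum K1 or T. b. rhodesiense STIB900. Parasite values are the average of duplicate determinations.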

The test system of the next data set is Plasmodium falciparum. Description: Antiplasmodial activity against Plasmodium falciparum K1 infected in human RBC after 48 hrs by [3H]-hypoxanthine incorporation assay. In kind it is functional, organism-based. Summed up:
as §1

Data set [3] in a line: Selectivity index, ratio of IC50 for rat L6 cells to IC50 for Plasmodium falciparum K1. In kind it is toxicity, cell-based. The conditions noted are these: L6 cells versus Plasmodium falciparum K1, read-out: Ratio IC50. In short, it runs like this: as §2
The subject of data set [4] is Trypanosoma brucei rhodesiense. The data set can be described thus: Antitrypanosomal activity against Trypanosoma brucei rhodesiense STIB900 infected in NMRI mouse assessed as parasitemia free host at 5 mg/kg, ip administered 2 days after post infection for 4 consecutive days measured up to 60 days. The arrangement: dose 5 mg/kg. The data set is classed as functional, organism-based.

Data set [5] relates to Trypanosoma brucei rhodesiense. Description: Antitrypanosomal activity against Trypanosoma brucei rhodesiense STIB900 infected in NMRI mouse assessed as effect on survival days at 5 mg/kg, ip […] measured up to 60 days. The data set is classed as functional. The following applies: route intraperitoneal.
The test system of data set [6] is Trypanosoma brucei rhodesiense. The data set can be described thus: Antitrypanosomal activity against Trypanosoma brucei rhodesiense STIB900 infected in NMRI mouse assessed as effect on survival days at 20 mg/kg, ip administered 2 days after post infection for 4 consecutive days measured up to 60 days. The data set is classed as functional. The conditions noted are these: route intraperitoneal.

The IC50 is the concentration needed to halve the response being measured. As usually defined, the ΔTm is the shift of the melting midpoint relative to a reference.

The structures appear in SMILES notation. Calls of active or inactive are those of the source. The rule behind the calls is not given here. A value given as a limit tells only on which side of the number the result lay.

Turning to `Cl.N=C(N)c1ccc(-c2ccc(-c3ccc(C(=N)N)s3)o2)cc1`, the IC50 stood at 6 nM in data set [1], 10900 nM with L6 and 17.4 nM in the data set with Plasmodium falciparum. Also, the selectivity ratio was found to be 1820 in data set [2] and 626 in data set [3]. In addition, the outcome in data set [4] was inactive. In [5], the Survival worked out at 16.75 days. For the same compound, the ΔTm in the data set with Nucleic Acid was 14.1 °C.

Turning to `Cl.N=C(N)c1ccc(-c2ccc(-c3ccc(C(=N)N)o3)s2)cc1`, the IC50 in data set [1] stood at 2 nM; with L6, 29300 nM; in the data set with Plasmodium falciparum it was 0.9 nM. Moreover, the selectivity ratio in data set [2] turned out to be 14900; in data set [3] it was 32600. Besides, in data set [5], the Survival is >46.5 days. Further, the ΔTm in the data set with Nucleic Acid is 13.1 °C.

On to `N=C(N)c1ccc(-c2ccc(-c3ccc(C(=N)N)cc3)o2)cc1` [FURAMIDINE], for which the result in data set [4] was Active. In addition, in data set [5], the Survival is >46 days.

With `N=C(N)c1ccc(OCCCCCOc2ccc(C(=N)N)cc2)cc1` [PENTAMIDINE], the IC50 was 6000 nM in the data set with L6 and 6.4 nM in the data set with Plasmodium falciparum. Moreover, in [5], the Survival was >45 days.

On to `Cl.N=C(N)c1ccc(-c2ccc(-c3ccc(C(=N)N)s3)s2)cn1`, for which the IC50 in data set [1] was 4 nM; in the data set with L6, 4000 nM; with Plasmodium falciparum it was 2.3 nM. In addition, the selectivity ratio in data set [2] amounted to 1000; in [3] it was 1740. Moreover, in data set [5], the Survival worked out at 49 days. Besides, the ΔTm in the data set on Nucleic Acid was determined as 16.6 °C.

As for `Cl.N=C(N)c1ccc(-c2ccc(-c3ccc(C(=N)N)o3)o2)cn1`, the IC50 in data set [1] was determined as 6 nM; in the data set on L6, 38500 nM; in the data set with Plasmodium falciparum, 1 nM. The selectivity ratio was 6420 in [2] and 38500 in data set [3]. The outcome in [4] was inactive. Further, in data set [5], the Survival amounted to 41.75 days. Besides, the ΔTm with Nucleic Acid is 5.5 °C.

Turning to `Cl.N=C(N)c1ccc(C#Cc2ccc(-c3ccc(C(=N)N)o3)o2)cc1`, the IC50 in [1] is 42 nM; in the data set with L6 it was 63000 nM; in the data set on Plasmodium falciparum it was 14.1 nM. Besides, the selectivity ratio in [2] turned out to be 1500; in data set [3] it was 4470. In addition, the outcome in [4] was inactive. The Survival in data set [5] amounted to 15.25 days. Also, in the data set with Nucleic Acid, the ΔTm was 4 °C.

As for `Cl.N=C(N)c1ccc(-c2ccc(-c3ccc(C(=N)N)o3)o2)cc1`, the IC50 amounted to 12 nM in data set [1], 37800 nM in the data set on L6 and 41.5 nM in the data set on Plasmodium falciparum. In addition, the selectivity ratio in data set [2] was found to be 3150; in [3], 910. Besides, the Survival in [6] was >45.5 days. Further, the ΔTm in the data set with Nucleic Acid stood at 8.5 °C.

Turning to `Cl.N=C(N)c1ccc(-c2ccc(-c3ccc(C(=N)N)s3)s2)cc1`, the IC50 turned out to be 2 nM in data set [1], 6000 nM in the data set on L6 and 10.4 nM with Plasmodium falciparum. Also, the selectivity ratio stood at 3000 in data set [2] and 576 in data set [3]. Also, in data set [4], the outcome was inactive. Moreover, the Survival in data set [5] was 25.25 days. Further, the ΔTm in the data set with Nucleic Acid came to 18.1 °C.
